High-throughput results (PubChem BioAssay)
A selection: hits, their analogues and other compounds. The true share with any hit is near 1%.
VIM-2 inh = blocks Pseudomonas aeruginosa VIM-2 metallo-beta-lactamase. purified VIM-2, nitrocefin hydrolysis, epi-absorbance fluorescence. inhibition, % at 5.6 µM. 290,000 compounds, 0.89% hits. AID 1527;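 active = inhibition above the mean of all tested compounds plus 3 SD, cutoff set per screening run, cut at about 7.5% in these data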;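 note: red hydrolysis product quenches plate fluorescence so inhibitors raise well fluorescence; 0% = enzyme with DMSO and 100% = DMSO without enzyme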
IMP-1 inh = blocks Pseudomonas aeruginosa IMP-1 metallo-beta-lactamase | purified IMP-1, nitrocefin hydrolysis, epi-absorbance fluorescence | 290,000 compounds, 0.45% hits | inhibition, % at 5.6 µM;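 active = inhibition above the mean plus 3 SD of all compounds in the same screening run, cut at about 4.5% in these data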;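 note: 0% = IMP-1 with DMSO and 100% = DMSO wells lacking enzyme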
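System: purified IMP-1; amount: IMP-1 0.2 nM before substrate addition; compound: single dose, 5.6 µM; times: 25 °C, 15 min preincubation, 25 min reaction; signal: Epi-absorbance via hydrolysed-nitrocefin quenching of white-plate fluorescence, 480/530 nm, EDTA stop; benchmarks: DMSO with and without IMP-1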
RAD54 branch = RAD54 (human) branch migration inhibition. inhibition, % at 10.4 µM. 360,000 compounds, 0.14% hits. RAD54 Holliday junction branch migration, FAM/BHQ fluorescence. AID 602329. Q92698;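 active = mean normalized replicate activity at least 40 and at least half of replicates scoring 40 or more; inconclusive = only one of the two criteria met; inactive = mean below 40 and under half of replicates reaching 40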;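 note: 0% = median of neutral control wells and 100% = median of positive control wells; inhibitors cause a drop in the FAM fluorescence signal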
Target sequence (Q92698 whole entry, looked up): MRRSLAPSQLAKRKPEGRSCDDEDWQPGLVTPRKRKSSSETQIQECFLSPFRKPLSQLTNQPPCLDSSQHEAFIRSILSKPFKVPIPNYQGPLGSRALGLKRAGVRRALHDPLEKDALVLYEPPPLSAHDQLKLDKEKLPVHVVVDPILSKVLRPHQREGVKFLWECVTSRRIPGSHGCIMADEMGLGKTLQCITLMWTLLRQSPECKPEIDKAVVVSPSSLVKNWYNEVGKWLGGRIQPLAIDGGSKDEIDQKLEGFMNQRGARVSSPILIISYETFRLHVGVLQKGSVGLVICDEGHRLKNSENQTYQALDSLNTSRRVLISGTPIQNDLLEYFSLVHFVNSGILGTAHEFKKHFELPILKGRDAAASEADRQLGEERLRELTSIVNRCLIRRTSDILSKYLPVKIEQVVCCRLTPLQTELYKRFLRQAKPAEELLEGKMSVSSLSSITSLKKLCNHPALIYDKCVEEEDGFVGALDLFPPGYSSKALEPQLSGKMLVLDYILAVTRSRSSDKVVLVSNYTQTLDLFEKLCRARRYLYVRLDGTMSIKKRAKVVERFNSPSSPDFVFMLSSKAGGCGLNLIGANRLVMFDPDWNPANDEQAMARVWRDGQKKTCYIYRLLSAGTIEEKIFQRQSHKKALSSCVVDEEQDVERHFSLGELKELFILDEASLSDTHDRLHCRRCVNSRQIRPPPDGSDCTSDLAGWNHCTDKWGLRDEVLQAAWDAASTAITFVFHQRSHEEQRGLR
PvdQ acylase = blocks Pseudomonas aeruginosa PvdQ acylase activity; 340,000 compounds, 0.063% hits; AID 488965; inhibition, % at 10 µM; purified PvdQ acylase, fluorescence plate reader; in the data active = inhibition above about 30%, passing the limit was not always enough; inconclusive = no clear call, values can overlap the other calls;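 note: 0% = vehicle neutral wells and 100% = reference inhibitor wells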
FID counter = counter-screen for HCV NS3 helicase inhibitors: DNA intercalator displacement | inhibition, % at 7.9 µM | DNA fluorescent intercalator displacement, fluorescence | 290,000 compounds, 0.17% hits | AID 1845; in the data active = inhibition above about 37%;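 note: 0% = vehicle and 100% = reference compound; higher means more ethidium bromide displaced from hairpin DNA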
* marks the source's active call; other numbers are inactive results; ? = inconclusive; . = not tested or not shown.

SMILES	VIM-2 inh	IMP-1 inh	RAD54 branch	PvdQ acylase	FID counter
Cn1c(OCc2cccnc2)nc2c1c(=O)n(Cc1ccc(F)cc1)c(=O)n2C	1	-2	.	-11	-14
O=C(COc1ccc2c3c(c(=O)oc2c1)CCCC3)NCc1cccnc1	9.2*	-2	5	-7	-16
COc1ccc(C#Cc2ccc3c(c2)[C@@H]2[C@@H](CCN2C(=O)c2ccccc2F)[C@H](CO)N3)cc1	.	.	-2	.	.
CCOc1cc(CNCCCN2CCOCC2)cc(Br)c1OCc1ccccc1Cl	0	-3	6	5	40*
O=C(Nc1ccccc1F)N1C[C@@H]2[C@H](c3ccccc31)[C@@H](CO)N2C(=O)c1ccccn1	.	.	2	.	.
CS(=O)(=O)N(CC(=O)Nc1cc(Cl)ccc1Cl)c1ccccc1	-1	4.6*	-2	-8	-4
Cc1cc(OCC(O)CNC(C)c2ccccc2)ccc1C(C)C (stereo not given)	0	1	11	-8	41*
Nc1cccc2c1C(=O)N(C(=O)c1ccc(Cl)c(S(=O)(=O)N3CCCCCC3)c1)C2=O	-2	4.8*	0	12	-17
C[C@H]1CN([C@@H](C)CO)C(=O)Cc2cc(NC(=O)Nc3cccc4ccccc34)ccc2O[C@@H]1CN(C)C(=O)NC1CCCCC1	.	.	9	.	.
COCc1cn(CC[C@H]2CC[C@@H](NC(=O)Cc3cccnc3)[C@@H](CO)O2)nn1	.	.	-2	.	.
CCN(CC)CCNC(=O)c1c(O)c2cccc3c2n(c1=O)CCC3	11*	-6	23	-11	10
CCCCOc1ccc(C(O)(CCC)CCN2CCOCC2)cc1 (stereo not given)	-4	-3	-5	-15	5
Cc1ccc(S(=O)(=O)N2CCCC(C(=O)NCC3CCCO3)C2)cc1 (stereo not given)	-4	-1	-3	0	-14
CNC[C@@H]1Oc2c(NC(=O)Nc3ccccc3)cccc2C(=O)N([C@H](C)CO)C[C@H]1C	.	.	4	.	.
N=C(N)c1ccc(Cl)cc1	-3	-1	.	-8	-2
COc1ccc(-c2nn3c(-c4ccccn4)nnc3s2)cc1OC	12*	-2	4	-14	-14
COC(=O)C1=C(N)Oc2cc(N(C)C)ccc2C1c1ccccc1OC (stereo not given)	-1	7.5*	8	-3	-11
COc1ccccc1CN1CCC(CNS(=O)(=O)c2cc(-c3onc(C)c3C)ccc2OC)CC1	3	0	-2	1	44*
COc1ccc(C(=O)Nc2ccccc2-c2ccccc2)cc1Cl	-1	5.2*	.	-14	-1
CC(Oc1ccc2c3c(c(=O)oc2c1)CCCC3)C(=O)NCc1ccccn1 (stereo not given)	8.5*	1	-2	7	-33
Cc1ccc(Cn2ccc(NC(=O)c3nn(C)cc3[N+](=O)[O-])n2)cc1	-1	-2	2	-19	-1
CN(Cc1nccn1C)C(=O)c1cc(COc2ccc3ncccc3c2)on1	10.0*	-3	.	-22	-2
C[C@H]1CN([C@@H](C)CO)C(=O)c2cc(NC(=O)Nc3ccccc3)ccc2O[C@@H]1CN(C)S(=O)(=O)c1ccccc1	.	.	7	.	.
Cc1ncc([N+](=O)[O-])n1CCOC(=O)c1ccc(Cl)cc1Cl	9.7*	-3	-4	11	-2
Cc1[nH]c2ccccc2c1C(=O)CN1CCN(C/C=C/c2ccccc2)CC1	2	0	4	-1	23
SMILES	VIM-2 inh	IMP-1 inh	RAD54 branch	PvdQ acylase	FID counter
CC(Nc1nc(N2CCN(S(C)(=O)=O)CC2)nc2ccccc12)c1ccccc1 (stereo not given)	1	4.5*	8	-12	8
O=C(c1ccccc1)c1ccc(O)cc1O	7	12*	.	1	1
O=C(NCCNCCO)c1c(O)c2cccc3c2n(c1=O)CCC3	10.0*	-2	33	-3	14
Cc1cc(C)nc(-n2nc(C)cc2NC(=O)CN2CCC(C)CC2)n1	9.0*	-1	1	4	-13
CCN1[C@H](C(=O)N(C)C)[C@@H](CO)[C@@H]2Cn3c(ccc(-c4cccc(C(=O)N(C)C)c4)c3=O)[C@@H]21	.	.	1	.	.
C[C@H](CO)N1C[C@H](C)[C@@H](CN(C)Cc2ccc(C(=O)O)cc2)Oc2ccc(NS(=O)(=O)c3ccccc3)cc2C1=O	.	.	3	.	.
Cc1c(Cl)cccc1-c1ccc(CNCc2ccccn2)o1	7.9*	-2	13	-13	18
COc1ccccc1NC(=O)CN1CCCCCC1	1	0	-13	-3	-6
NS(=O)(=O)c1cccc(NC(=O)COC(=O)Cc2ccc(S(=O)(=O)N3CCCCC3)s2)c1	-4	5.6*	.	5	-13
CC(C)NC(=O)N(C)C[C@@H]1Oc2ncc(C#Cc3ccncc3)cc2C(=O)N([C@H](C)CO)C[C@@H]1C	.	.	9	.	.
COc1cccc(-c2cc(C(F)(F)F)nc(-n3cc(C)cn3)n2)c1	5	-3	.	0	-21
CCCC(NCC(O)COc1ccc(-c2ccccc2)cc1)c1ccccc1 (stereo not given)	0	-2	.	-4	41*
O=C(C[n+]1ccccc1)Nc1ccc(Cl)c([N+](=O)[O-])c1	4	-3	6	-3	11
Cc1ccc2ccc3ccc(C)nc3c2n1	8.6*	0	-6	-4	-2
CCC(=O)c1ccccc1OCCCCn1cncn1	0	8.4*	-6	5	2
CCC(=O)N(C)C[C@H]1Oc2cc(-c3ccccc3)ccc2S(=O)(=O)N([C@@H](C)CO)C[C@H]1C	.	.	13	.	.
CN(C)c1ccc(/C=C/c2ccc3ccccc3[n+]2C)cc1	-5	-11	81*	-10	42*
CCn1c(SCC(=O)N(C(C)C)C(C)C)nnc1-c1cc2ccccc2cc1O	12*	-7	-19	-8	-40
Nc1nc(NCCCN2CCOCC2)nc(Nc2cccc(F)c2)c1[N+](=O)[O-]	9.7*	-4	.	4	16
COC(=O)c1cc(OC)c(OC)cc1NC(=O)c1ccc(C)o1	9.2*	-3	.	-17	-26
COc1ccc(NC(=O)Nc2ccc3c(c2)C(=O)N([C@H](C)CO)C[C@H](C)[C@@H](CN(C)C(=O)Nc2ccccc2)OCCCC[C@@H](C)O3)cc1	.	.	6	.	.
C[C@H](NC(=O)C[C@H]1CC[C@@H](NC(=O)CN2CCOCC2)[C@@H](CO)O1)c1ccccc1	.	.	11	.	.
C[C@H](CO)N1C[C@H](C)[C@@H](CN(C)Cc2ccc3c(c2)OCO3)Oc2cc(C#CCN(C)C)ccc2S1(=O)=O	.	.	-2	.	.
O=C(c1cc2nc(-c3ccccc3)cc(C(F)(F)F)n2n1)N1CCN2CCCC2C1 (stereo not given)	9.1*	-5	5	-5	-3
COc1ccc(Nc2nc(NCCCN3CCOCC3)nc(N)c2[N+](=O)[O-])cc1	1	-2	.	4	12
COc1ccc(S(=O)(=O)N(C)C[C@H]2Oc3c(NC(=O)c4ccncc4)cccc3C(=O)N([C@@H](C)CO)C[C@H]2C)cc1	.	.	4	.	.
CN(C)c1cc(NC(=O)CN2CCCC2)c2ccccc2n1	0	-2	78*	-18	55*
